Measured values as given in ChEMBL document CHEMBL4334458, “Design, synthesis and antibacterial evaluation of novel 15-membered 11a-azahomoclarithromycin derivatives with the 1, 2, 3-triazole side chain” (Eur J Med Chem, 2019).
Values after ≈ are worked out from the molar mass of the structure shown.

Columns and labels:
Format in all cases: functional
[1] = system: Pseudomonas aeruginosa; test: Antibacterial activity against penicillin-susceptible Pseudomonas aeruginosa ATCC 27853 incubated for 24 hrs by broth dilution method; details: ATCC 27853, 24 h
Method in brief: (§1)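 CLSI broth microdilution in cation-adjusted Mueller-Hinton broth. Twofold dilutions spanned 0.25–128 or 0.5–256 µg/mL, with CAM and AZM as controls. Log-phase bacteria were added and incubated 24 h at 37 °C. MIC was read by turbidity as the concentration of the last clear well.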

[2] = system: Streptococcus pneumoniae; test: Antibacterial activity against erythromycin-resistant Streptococcus pneumoniae AB11 expressing the ermB and mefA incubated for 24 hrs by broth dilution method
[3] = system: Streptococcus pyogenes; test: Antibacterial activity against erythromycin-susceptible Streptococcus pyogenes 1 clinical isolate incubated for 24 hrs by broth dilution method; method in brief: as §1
[4] = system: Streptococcus pyogenes; test: Antibacterial activity against erythromycin-resistant Streptococcus pyogenes 2 clinical isolate incubated for 24 hrs by broth dilution method
[5] = system: Staphylococcus aureus; test: Antibacterial activity against erythromycin-susceptible Staphylococcus aureus ATCC 25923 incubated for 24 hrs by broth dilution method; details: ATCC 25923, 24 h; method in brief: as §1
[6] = system: Staphylococcus aureus; test: Antibacterial activity against penicillin-resistant Staphylococcus aureus ATCC 31007 incubated for 24 hrs by broth dilution method; details: ATCC 31007, 24 h
[7] = system: Bacillus subtilis; test: Antibacterial activity against penicillin-susceptible Bacillus subtilis ATCC 9372 incubated for 24 hrs by broth dilution method; details: ATCC 9372, 24 h; method in brief: as §1
[8] = system: Escherichia coli; test: Antibacterial activity against penicillin-susceptible Escherichia coli ATCC 25922 incubated for 24 hrs by broth dilution method; details: ATCC 25922, 24 h; method in brief: as §1
[9] = system: Streptococcus pneumoniae; test: Antibacterial activity against erythromycin-resistant Streptococcus pneumoniae B1 expressing the ermB incubated for 24 hrs by broth dilution method
[10] = system: Staphylococcus aureus; test: Antibacterial activity against methicillin-resistant Staphylococcus aureus ATCC 43300 incubated for 24 hrs by broth dilution method; details: ATCC 43300, 24 h

Structure (SMILES)	MIC [1] [µg/mL]	MIC [2] [µg/mL]	MIC [3] [µg/mL]	MIC [4] [µg/mL]	MIC [5] [µg/mL]	MIC [6] [µg/mL]	MIC [7] [µg/mL]	MIC [8] [µg/mL]	MIC [9] [µg/mL]	MIC [10] [µg/mL]
COc1ccc(-c2cn(C[C@H]3COC(=O)[C@H](C)[C@@H](O[C@H]4C[C@@](C)(OC)[C@@H](O)[C@H](C)O4)[C@H](C)[C@@H](O[C@@H]4O[C@H](C)C[C@H](N(C)C)[C@H]4O)[C@](C)(OC)C[C@@H](C)[C@H](O)[C@H](C)CN3C)nn2)cc1	> 128	64 (≈ 71.7 µM)	4 (≈ 4.48 µM)	256 (≈ 287 µM)	64 (≈ 71.7 µM)	256 (≈ 287 µM)	32 (≈ 35.9 µM)	> 128	256 (≈ 287 µM)	256 (≈ 287 µM)
CO[C@]1(C)C[C@@H](C)[C@H](O)[C@H](C)CN(C)C[C@@H](Cn2cc(-c3ccc(Cl)cc3)nn2)OC(=O)[C@H](C)[C@@H](O[C@H]2C[C@@](C)(OC)[C@@H](O)[C@H](C)O2)[C@H](C)[C@H]1O[C@@H]1O[C@H](C)C[C@H](N(C)C)[C@H]1O	> 128	64 (≈ 71.4 µM)	2 (≈ 2.23 µM)	32 (≈ 35.7 µM)	8 (≈ 8.92 µM)	64 (≈ 71.4 µM)	16 (≈ 17.8 µM)	128 (≈ 143 µM)	64 (≈ 71.4 µM)	64 (≈ 71.4 µM)
CO[C@]1(C)C[C@@H](C)[C@H](O)[C@H](C)CN(C)C[C@@H](Cn2cc(-c3ccccn3)nn2)OC(=O)[C@H](C)[C@@H](O[C@H]2C[C@@](C)(OC)[C@@H](O)[C@H](C)O2)[C@H](C)[C@H]1O[C@@H]1O[C@H](C)C[C@H](N(C)C)[C@H]1O	64 (≈ 74.2 µM)	128 (≈ 148 µM)	1 (≈ 1.16 µM)	128 (≈ 148 µM)	2 (≈ 2.32 µM)	> 256	4 (≈ 4.63 µM)	128 (≈ 148 µM)	128 (≈ 148 µM)	> 256
CO[C@]1(C)C[C@@H](C)[C@H](O)[C@H](C)CN(C)C[C@H](COCc2cn(-c3cccc(C(F)(F)F)c3)nn2)OC(=O)[C@H](C)[C@@H](O[C@H]2C[C@@](C)(OC)[C@@H](O)[C@H](C)O2)[C@H](C)[C@H]1O[C@@H]1O[C@H](C)C[C@H](N(C)C)[C@H]1O	16 (≈ 16.7 µM)	64 (≈ 66.7 µM)	2 (≈ 2.08 µM)	64 (≈ 66.7 µM)	1 (≈ 1.04 µM)	256 (≈ 267 µM)	1 (≈ 1.04 µM)	64 (≈ 66.7 µM)	128 (≈ 133 µM)	256 (≈ 267 µM)
CO[C@]1(C)C[C@@H](C)[C@H](O)[C@H](C)CN(C)C[C@@H](COCc2cn(-c3ccccc3)nn2)OC(=O)[C@H](C)[C@@H](O[C@H]2C[C@@](C)(OC)[C@@H](O)[C@H](C)O2)[C@H](C)[C@H]1O[C@@H]1O[C@H](C)C[C@H](N(C)C)[C@H]1O	128 (≈ 143 µM)	64 (≈ 71.7 µM)	1 (≈ 1.12 µM)	64 (≈ 71.7 µM)	1 (≈ 1.12 µM)	> 256	1 (≈ 1.12 µM)	128 (≈ 143 µM)	256 (≈ 287 µM)	256 (≈ 287 µM)
CO[C@]1(C)C[C@@H](C)[C@H](O)[C@H](C)CN(C)C[C@@H](COCc2cn(-c3cccc(C(F)(F)F)c3)nn2)OC(=O)[C@H](C)[C@@H](O[C@H]2C[C@@](C)(OC)[C@@H](O)[C@H](C)O2)[C@H](C)[C@H]1O[C@@H]1O[C@H](C)C[C@H](N(C)C)[C@H]1O	> 128	16 (≈ 16.7 µM)	4 (≈ 4.17 µM)	32 (≈ 33.3 µM)	8 (≈ 8.33 µM)	64 (≈ 66.7 µM)	2 (≈ 2.08 µM)	128 (≈ 133 µM)	32 (≈ 33.3 µM)	32 (≈ 33.3 µM)
COc1ccc(-c2cn(C[C@@H]3CN(C)C[C@@H](C)[C@@H](O)[C@H](C)C[C@@](C)(OC)[C@H](O[C@@H]4O[C@H](C)C[C@H](N(C)C)[C@H]4O)[C@@H](C)[C@H](O[C@H]4C[C@@](C)(OC)[C@@H](O)[C@H](C)O4)[C@@H](C)C(=O)O3)nn2)cc1	> 128	128 (≈ 143 µM)	4 (≈ 4.48 µM)	64 (≈ 71.7 µM)	32 (≈ 35.9 µM)	256 (≈ 287 µM)	64 (≈ 71.7 µM)	> 128	256 (≈ 287 µM)	256 (≈ 287 µM)
CO[C@]1(C)C[C@@H](C)[C@H](O)[C@H](C)CN(C)[C@H](Cn2cc(-c3ccccc3)nn2)COC(=O)[C@H](C)[C@@H](O[C@H]2C[C@@](C)(OC)[C@@H](O)[C@H](C)O2)[C@H](C)[C@H]1O[C@@H]1O[C@H](C)C[C@H](N(C)C)[C@H]1O	64 (≈ 74.2 µM)	256 (≈ 297 µM)	8 (≈ 9.28 µM)	128 (≈ 148 µM)	8 (≈ 9.28 µM)	128 (≈ 148 µM)	16 (≈ 18.6 µM)	64 (≈ 74.2 µM)	256 (≈ 297 µM)	256 (≈ 297 µM)
